Tests used:
Vero [1] = experiment: In vitro antiviral activity against Para 3 virus in (vero) V cells of african green monkey kidney / 1000 toxic level; type: functional, Chlorocebus sabaeus
Vero [2] = experiment: In vitro antiviral activity against COXB1 virus in (vero) V cells of african green monkey kidney / 1000 toxic level; type: functional, Chlorocebus sabaeus
Vero [3] = experiment: In vitro antiviral activity against V V virus in (vero) V cells of african green monkey kidney / 1000 toxic level; type: functional, Chlorocebus sabaeus
[4] = system: Laryngeal epithelioma cell line; experiment: In vitro antiviral activity against COXB1 virus in human laryngeal epithelioma cell line / 320 toxic level; type: functional
[5] = system: Laryngeal epithelioma cell line; experiment: In vitro antiviral activity against VSV virus in human laryngeal epithelioma cell line / 320 toxic level; type: functional
[6] = system: Laryngeal epithelioma cell line; experiment: In vitro antiviral activity against V V virus human laryngeal epithelioma cell line / 320 toxic level; type: functional
Vero [7] = experiment: In vitro antiviral activity against VSV virus in (vero) V cells of african green monkey kidney / 1000 toxic level; type: functional, Chlorocebus sabaeus
[8] = system: Laryngeal epithelioma cell line; experiment: In vitro antiviral activity against HSV-1 virus in human laryngeal epithelioma cell line / 320 toxic level; type: functional
Vero [9] = experiment: In vitro antiviral activity against HSV-1 virus in (vero) V cells of african green monkey kidney / 1000 toxic level; type: functional, Chlorocebus sabaeus
[10] = system: Laryngeal epithelioma cell line; experiment: In vitro antiviral activity against Para 3 virus in human laryngeal epithelioma cell line / 320 toxic level; type: functional
[11] = system: Laryngeal epithelioma cell line; experiment: In vitro antiviral activity against Para 3 virus in human laryngeal epithelioma cell line / 100 toxic level; type: functional
Vero [12] = experiment: In vitro antiviral activity against HSV-1 virus in (vero) V cells of african green monkey kidney / 320 toxic level; type: functional, Chlorocebus sabaeus
[13] = system: Laryngeal epithelioma cell line; experiment: In vitro antiviral activity against Vaccinia virus human laryngeal epithelioma cell line / 100 toxic level; type: functional
Vero [14] = experiment: In vitro antiviral activity against VSV virus in (vero) V cells of african green monkey kidney / 320 toxic level; type: functional, Chlorocebus sabaeus
[15] = system: Laryngeal epithelioma cell line; experiment: In vitro antiviral activity against HSV-1 virus in human laryngeal epithelioma cell line / 100 toxic level; type: functional
Vero [16] = experiment: In vitro antiviral activity against Vaccinia virus in (vero) V cells of african green monkey kidney / 320 toxic level; type: functional, Chlorocebus sabaeus
Vero [17] = experiment: In vitro antiviral activity against Cox B1 virus in (vero) V cells of african green monkey kidney / 320 toxic level; type: functional, Chlorocebus sabaeus
[18] = system: Laryngeal epithelioma cell line; experiment: In vitro antiviral activity against VSV virus in human laryngeal epithelioma cell line / 100 toxic level; type: functional
[19] = system: Laryngeal epithelioma cell line; experiment: In vitro antiviral activity against Cox B1 virus in human laryngeal epithelioma cell line / 100 toxic level; type: functional
Vero [20] = experiment: Inhibition of growth of Pichinde virus in vero cells by administering 250 ug/mL of compound; type: functional, Chlorocebus sabaeus
Method in brief: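 Pichinde virus was adsorbed to Vero monolayers in 24-well cultures for 1 h at 37 °C. Cells were overlaid with agar containing compound dilutions and incubated at 37 °C with CO2. Plaques were counted after crystal violet staining to give inhibition of viral growth.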

Rift Valley fever virus [21] = experiment: Percent increase in survival rate of Rift Valley fever virus infected mice on day 21, by administering 50 (mg/kg)/day of compound; type: functional
Rift Valley fever virus [22] = experiment: Inhibition of growth of Rift Valley fever virus in vero cells by administering 250 ug/mL of compound; type: functional, Chlorocebus sabaeus
Vero [23] = experiment: In vitro antiviral activity against Para 3 virus in (vero) V cells of african green monkey kidney; type: functional, Chlorocebus sabaeus
Vero [24] = experiment: In vitro antiviral activity against V V virus in (vero) V cells of african green monkey kidney; type: functional, Chlorocebus sabaeus
Vero [25] = experiment: In vitro antiviral activity against HSV-1 virus in (vero) V cells of african green monkey kidney; type: functional, Chlorocebus sabaeus
Vero [26] = experiment: In vitro antiviral activity against VSV virus in (vero) V cells of african green monkey kidney; type: functional, Chlorocebus sabaeus
Vero [27] = experiment: In vitro antiviral activity against COXB1 virus in (vero) V cells of african green monkey kidney; type: functional, Chlorocebus sabaeus
Vero [28] = experiment: Inhibition of growth of Rift Valley fever virus in vero cells by administering 500 ug/mL of compound; type: functional, Chlorocebus sabaeus
[29] = system: Laryngeal epithelioma cell line; experiment: In vitro antiviral activity against Para 3 virus in human laryngeal epithelioma cell line / 1000 toxic level; type: functional
[30] = system: Laryngeal epithelioma cell line; experiment: In vitro antiviral activity against V V virus human laryngeal epithelioma cell line / 1000 toxic level; type: functional
[31] = system: Laryngeal epithelioma cell line; experiment: In vitro antiviral activity against VSV virus in human laryngeal epithelioma cell line / 1000 toxic level; type: functional
[32] = system: Laryngeal epithelioma cell line; experiment: In vitro antiviral activity against HSV-1 virus in human laryngeal epithelioma cell line / 1000 toxic level; type: functional
[33] = system: Laryngeal epithelioma cell line; experiment: In vitro antiviral activity against COXB1 virus in human laryngeal epithelioma cell line / 1000 toxic level; type: functional
[34] = system: Laryngeal epithelioma cell line; experiment: In vitro antiviral activity against Para 3 virus in human laryngeal epithelioma cell line; type: functional
[35] = system: Laryngeal epithelioma cell line; experiment: In vitro antiviral activity against COXB1 virus in human laryngeal epithelioma cell line; type: functional
Rift Valley fever virus [36] = experiment: Percent increase in survival rate of Rift Valley fever virus infected mice on day 21, by administering 100 (mg/kg)/day of compound; type: functional
[37] = system: Laryngeal epithelioma cell line; experiment: In vitro antiviral activity against VSV virus in human laryngeal epithelioma cell line; type: functional
Vero [38] = experiment: In vitro antiviral activity against VSV virus in (vero) V cells; type: functional, Chlorocebus sabaeus
Vero [39] = experiment: In vitro antiviral activity against COXB1 virus in (vero) V cells; type: functional, Chlorocebus sabaeus
[40] = system: Laryngeal epithelioma cell line; experiment: In vitro antiviral activity against V V virus in human laryngeal epithelioma cell line; type: functional
[41] = system: Laryngeal epithelioma cell line; experiment: In vitro antiviral activity against HSV-1 virus in human laryngeal epithelioma cell line; type: functional
Vero [42] = experiment: In vitro antiviral activity against Para 3 virus in (vero) V cells of african green monkey kidney / 320 toxic level; type: functional, Chlorocebus sabaeus
[43] = system: Laryngeal epithelioma cell line; experiment: In vitro antiviral activity against vaccinia virus human laryngeal epithelioma cell line / 320 toxic level; type: functional
Vero [44] = experiment: In vitro antiviral activity against vaccinia virus in (vero) V cells of african green monkey kidney / 320 toxic level; type: functional, Chlorocebus sabaeus
[45] = system: Laryngeal epithelioma cell line; experiment: In vitro antiviral activity against Cox B1 virus in human laryngeal epithelioma cell line / 320 toxic level; type: functional

Work on `OC[C@H]1OC(n2cnc3c(I)ncnc32)[C@H](O)[C@@H]1O` (stereo partly drawn) yielded a Virus rating (Vero [1]) of 0.7, a Virus rating (Vero [2]) of 0.1 and a Virus rating (Vero [3]) of 1.2. For the same molecule, the Virus rating [4] was 1, the Virus rating [5] was 0.9 and the Virus rating [6] was 0.8. It also gave a Virus rating (Vero [7]) of 0, a Virus rating [8] of 1.6 and a Virus rating (Vero [9]) of 1. It also gave a Virus rating [10] of 0.6.

Work on `N#Cc1ncnc2c1ncn2C1O[C@H](CO)[C@@H](O)[C@H]1O` (stereo partly drawn) yielded a Virus rating (Vero [1]) of 0, a Virus rating (Vero [2]) of 0 and a Virus rating (Vero [3]) of 1. For the same molecule, the Virus rating [4] was 1, the Virus rating [5] was 0.8 and the Virus rating [6] was 1. The Virus rating (Vero [7]) was 0, the Virus rating [8] was 0.8 and the Virus rating (Vero [9]) was 0.4. For the same molecule, the Virus rating [10] was 1.2.

`NC(=S)c1ncnc2c1ncn2C1O[C@H](CO)[C@@H](O)[C@H]1O` (stereo partly drawn) was tested, and the Virus rating [11] was 1.3, the Virus rating (Vero [12]) was 1.1 and the Virus rating [13] was 1.2. For the same molecule, the Virus rating (Vero [14]) was 0.5, the Virus rating [15] was 0.4 and the Virus rating (Vero [16]) was 0.8. For the same molecule, the Virus rating (Vero [17]) was 1, the Virus rating [18] was 0.7 and the Virus rating [19] was 1.1.

`NC(=O)c1ncnc2c1ncn2C1O[C@H](CO)[C@@H](O)[C@H]1O` (stereo partly drawn) was tested, and the Inhibition (Vero [20]) was 90%, the Virus rating [4] was 0.9 and the Virus rating [5] was 1.2. For the same molecule, the Virus rating [6] was 1.1, the ILS (Rift Valley fever virus [21]) was 55% and the Virus rating [8] was 0.6. For the same molecule, the Inhibition (Rift Valley fever virus [22]) was 90%, the Virus rating (Vero [23]) was 0 and the Virus rating (Vero [24]) was 1.5. It also gave a Virus rating [10] of 1.4, a Virus rating (Vero [25]) of 0.6 and a Virus rating (Vero [26]) of 0. The Virus rating (Vero [27]) was 0.4 and the Inhibition (Vero [28]) was 99%.

With `OC[C@H]1O[C@@H](n2cnc3c(Cl)ncnc32)[C@H](O)[C@@H]1O` the Virus rating [29] was 1.3, the Virus rating [30] was 0.8 and the Virus rating (Vero [24]) was 1.5. The Virus rating [31] was 0.3, the Virus rating [32] was 0.6 and the Virus rating (Vero [25]) was 0.9. For the same molecule, the Virus rating (Vero [26]) was 0.5, the Virus rating [33] was 1 and the Virus rating (Vero [27]) was 0.4.

In the case of `NC(=O)c1ncn([C@@H]2O[C@H](CO)[C@@H](O)[C@H]2O)n1` [RIBAVIRIN], the Virus rating [34] is reported as 1.4, the Virus rating [35] is reported as 1.1 and the ILS (Rift Valley fever virus [36]) is reported as 70%. It also gave a Virus rating [37] of 1.6, a Virus rating (Vero [38]) of 0.8 and a Virus rating (Vero [39]) of 0.6. It also gave a Virus rating (Vero [23]) of 1.3, a Virus rating (Vero [24]) of 1.2 and a Virus rating [40] of 1.2. It also gave a Virus rating (Vero [25]) of 0.6 and a Virus rating [41] of 1.2.

`Nc1ncnc2c(N[C@@H]3O[C@H](CO)[C@@H](O)[C@@H]3O)ncnc12` gave a Virus rating (Vero [42]) of 0.7, a Virus rating [43] of 1.3 and a Virus rating (Vero [12]) of 0.8. The Virus rating (Vero [44]) was 1.4, the Virus rating (Vero [14]) was 0.6 and the Virus rating [5] was 1.5. It also gave a Virus rating [8] of 1.6, a Virus rating (Vero [17]) of 0.6 and a Virus rating [10] of 1.5. The Virus rating [45] was 1.
